Laboratory results from ChEMBL document CHEMBL3098034, “Synthesis and biological evaluation of α-hydroxyalkylphosphonates as new antimicrobial agents” (Bioorg Med Chem Lett, 2014).
In brackets after ≈: the same amount, converted by molar mass. Activity calls are given as the source filed them. The calls are words filed in the database; no cut-off is given here.

Tests used:
Staphylococcus aureus [1] = experiment: Bactericidal activity against methicillin-resistant Staphylococcus aureus BW61 after 24 hrs by CFU counting assay; assay type: functional; conditions: BW61, 24 h
Method in brief: (§1)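 MBC (lowest concentration killing the pathogen) determined per CLSI specifications, with fosfomycin, ceftriaxone, ciprofloxacin and chloramphenicol run as reference drugs; S. aureus ATCC 29213 used as quality-control strain.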

Bacillus cereus [2] = experiment: Antibacterial activity against Bacillus cereus ATCC 11778 at 10 ug by disc diffusion method; assay type: functional; conditions: for zone of inhibition at 10 µg/disc: read-out: IZ
Escherichia coli [3] = experiment: Antibacterial activity against multidrug-resistant Escherichia coli BW54 after 24 hrs by broth microdilution method; assay type: functional; conditions: BW54, 24 h
Method in brief: (§2)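 MIC (lowest concentration preventing growth) determined per CLSI specifications, with fosfomycin, ceftriaxone, ciprofloxacin and chloramphenicol run as reference drugs; S. aureus ATCC 29213 used as quality-control strain.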

[4] = system: Stenotrophomonas maltophilia; experiment: Antibacterial activity against multidrug-resistant Stenotrophomonas maltophilia D457R after 24 hrs by broth microdilution method; assay type: functional; method in brief: as §2
[5] = system: Acinetobacter haemolyticus; experiment: Antibacterial activity against vancomycin-resistant Acinetobacter haemolyticus BW62 after 24 hrs by broth microdilution method; assay type: functional; conditions: BW62, 24 h; method in brief: as §2
[6] = system: Stenotrophomonas maltophilia; experiment: Bactericidal activity against multidrug-resistant Stenotrophomonas maltophilia D457R after 24 hrs by CFU counting assay; assay type: functional; method in brief: as §1
Escherichia coli [7] = experiment: Bactericidal activity against multidrug-resistant Escherichia coli BW54 after 24 hrs by CFU counting assay; assay type: functional; conditions: BW54, 24 h; method in brief: as §1
Escherichia coli [8] = experiment: Antibacterial activity against multidrug-resistant Escherichia coli BW54 at 10 ug by disc diffusion method; assay type: functional; conditions: for zone of inhibition at 10 µg/disc: read-out: IZ
Escherichia coli [9] = experiment: Antibacterial activity against ESBL-producing Escherichia coli BW55 at 10 ug by disc diffusion method; assay type: functional; conditions: for zone of inhibition at 10 µg/disc: read-out: IZ
Staphylococcus aureus [10] = experiment: Antibacterial activity against Staphylococcus aureus ATCC 29213 after 24 hrs by broth microdilution method; assay type: functional; conditions: ATCC 29213, 24 h; method in brief: as §2
[11] = system: Acinetobacter haemolyticus; experiment: Bactericidal activity against vancomycin-resistant Acinetobacter haemolyticus BW62 after 24 hrs by CFU counting assay; assay type: functional; conditions: BW62, 24 h; method in brief: as §1
Staphylococcus aureus [12] = experiment: Antibacterial activity against Staphylococcus aureus ATCC 29213 at 10 ug by disc diffusion method; assay type: functional; conditions: for zone of inhibition at 10 µg/disc: read-out: IZ
[13] = system: Acinetobacter haemolyticus; experiment: Antibacterial activity against vancomycin-resistant Acinetobacter haemolyticus BW62 at 10 ug by disc diffusion method; assay type: functional; conditions: for zone of inhibition at 10 µg/disc: read-out: IZ
Pseudomonas aeruginosa [14] = experiment: Antibacterial activity against multidrug-resistant Pseudomonas aeruginosa PAO1 after 24 hrs by broth microdilution method; assay type: functional; conditions: PAO1, 24 h; method in brief: as §2
Escherichia coli [15] = experiment: Antibacterial activity against ESBL-producing Escherichia coli BW55 after 24 hrs by broth microdilution method; assay type: functional; conditions: BW55, 24 h; method in brief: as §2
[16] = system: Stenotrophomonas maltophilia; experiment: Antibacterial activity against multidrug-resistant Stenotrophomonas maltophilia D457R at 10 ug by disc diffusion method; assay type: functional; conditions: for zone of inhibition at 10 µg/disc: read-out: IZ
Pseudomonas aeruginosa [17] = experiment: Antibacterial activity against multidrug-resistant Pseudomonas aeruginosa PAO1 at 10 ug by disc diffusion method; assay type: functional; conditions: for zone of inhibition at 10 µg/disc: read-out: IZ
Staphylococcus aureus [18] = experiment: Antibacterial activity against methicillin-resistant Staphylococcus aureus BW61 after 24 hrs by broth microdilution method; assay type: functional; conditions: BW61, 24 h; method in brief: as §2
Bacillus cereus [19] = experiment: Bactericidal activity against Bacillus cereus ATCC 11778 after 24 hrs by CFU counting assay; assay type: functional; conditions: ATCC 11778, 24 h; method in brief: as §1
Bacillus cereus [20] = experiment: Antibacterial activity against Bacillus cereus ATCC 11778 after 24 hrs by broth microdilution method; assay type: functional; conditions: ATCC 11778, 24 h; method in brief: as §2
Staphylococcus aureus [21] = experiment: Bactericidal activity against Staphylococcus aureus ATCC 29213 after 24 hrs by CFU counting assay; assay type: functional; conditions: ATCC 29213, 24 h; method in brief: as §1
Escherichia coli [22] = experiment: Bactericidal activity against ESBL-producing Escherichia coli BW55 after 24 hrs by CFU counting assay; assay type: functional; conditions: BW55, 24 h; method in brief: as §1
Pseudomonas aeruginosa [23] = experiment: Bactericidal activity against multidrug-resistant Pseudomonas aeruginosa PAO1 after 24 hrs by CFU counting assay; assay type: functional; conditions: PAO1, 24 h; method in brief: as §1
Human alphaherpesvirus 2 = experiment: Antiviral activity against Herpes simplex virus 2 G; assay type: functional, organism-based; conditions: Human alphaherpesvirus 2, strain G

SMILES	MBC (Staphylococcus aureus [1]) [µg/mL]	MIC (Escherichia coli [3]) [µg/mL]	MIC [4] [µg/mL]	MIC [5] [µg/mL]	MBC [6] [µg/mL]	MBC (Escherichia coli [7]) [µg/mL]	MIC (Staphylococcus aureus [10]) [µg/mL]	MBC [11] [µg/mL]	Activity (Staphylococcus aureus [12])	MIC (Pseudomonas aeruginosa [14]) [µg/mL]	MIC (Escherichia coli [15]) [µg/mL]	zone of inhibition at 10 µg/disc (Pseudomonas aeruginosa [17]) [mm]	MIC (Staphylococcus aureus [18]) [µg/mL]	MBC (Bacillus cereus [19]) [µg/mL]	MIC (Bacillus cereus [20]) [µg/mL]	MBC (Staphylococcus aureus [21]) [µg/mL]	MBC (Escherichia coli [22]) [µg/mL]	MBC (Pseudomonas aeruginosa [23]) [µg/mL]	Activity (Escherichia coli [8])	Activity [13]	also measured
O=P(Oc1ccccc1)(Oc1ccccc1)[C@](O)(CCl)c1ccccc1	64 (≈ 165 µM)	64 (≈ 165 µM)	64 (≈ 165 µM)	64 (≈ 165 µM)	64 (≈ 165 µM)	64 (≈ 165 µM)	64 (≈ 165 µM)	64 (≈ 165 µM)	inactive	64 (≈ 165 µM)	64 (≈ 165 µM)	7	64 (≈ 165 µM)	32 (≈ 82.3 µM)	64 (≈ 165 µM)	64 (≈ 165 µM)	64 (≈ 165 µM)	64 (≈ 165 µM)			zone of inhibition at 10 µg/disc (Bacillus cereus [2]): 7 mm; zone of inhibition at 10 µg/disc (Escherichia coli [8]): 9 mm; zone of inhibition at 10 µg/disc (Escherichia coli [9]): 10 mm; zone of inhibition at 10 µg/disc [13]: 8 mm; zone of inhibition at 10 µg/disc [16]: 7 mm
CC1(C)COP(=O)([C@@](O)(CCl)c2ccc(Cl)cc2)OC1	128 (≈ 377 µM)	64 (≈ 189 µM)	64 (≈ 189 µM)	64 (≈ 189 µM)	256 (≈ 755 µM)	128 (≈ 377 µM)	64 (≈ 189 µM)	128 (≈ 377 µM)	inactive	128 (≈ 377 µM)	64 (≈ 189 µM)		64 (≈ 189 µM)	128 (≈ 377 µM)	64 (≈ 189 µM)	128 (≈ 377 µM)	128 (≈ 377 µM)	128 (≈ 377 µM)	inactive	inactive	Activity (Bacillus cereus [2]): inactive; zone of inhibition at 10 µg/disc (Escherichia coli [9]): 7 mm; Activity [16]: inactive; Activity (Pseudomonas aeruginosa [17]): inactive
C[C@@H]1O[C@@H]1P(=O)(O)O [FOSFOMYCIN]	32 (≈ 232 µM)	32 (≈ 232 µM)	256 (≈ 1850 µM)	128 (≈ 927 µM)	256 (≈ 1850 µM)	32 (≈ 232 µM)	8 (≈ 57.9 µM)	128 (≈ 927 µM)		64 (≈ 464 µM)	32 (≈ 232 µM)		64 (≈ 464 µM)	32 (≈ 232 µM)	32 (≈ 232 µM)	64 (≈ 464 µM)	128 (≈ 927 µM)	64 (≈ 464 µM)			
O=P(Oc1ccccc1)(Oc1ccccc1)[C@@]1(O)CCC[C@@H]1Cl (mixture of isomers)	≥ 256	128	128	128	256	256	256	256		256	128		256	256	128	≥ 256	256	256	inactive	inactive	Activity (Bacillus cereus [2]): inactive; Activity (Escherichia coli [9]): inactive; zone of inhibition at 10 µg/disc (Staphylococcus aureus [12]): 8 mm; Activity [16]: inactive; Activity (Pseudomonas aeruginosa [17]): inactive
O=C(O)c1cn(C2CC2)c2cc(N3CCNCC3)c(F)cc2c1=O [CIPROFLOXACIN]	4 (≈ 12.1 µM)		4 (≈ 12.1 µM)	4 (≈ 12.1 µM)	256 (≈ 773 µM)	4 (≈ 12.1 µM)	4 (≈ 12.1 µM)	4 (≈ 12.1 µM)		4 (≈ 12.1 µM)			4 (≈ 12.1 µM)	4 (≈ 12.1 µM)	4 (≈ 12.1 µM)	4 (≈ 12.1 µM)	1 (≈ 3.02 µM)	4 (≈ 12.1 µM)			
O=C(N[C@H](CO)[C@H](O)c1ccc([N+](=O)[O-])cc1)C(Cl)Cl [CHLORAMPHENICOL]	128 (≈ 396 µM)	128 (≈ 396 µM)	128 (≈ 396 µM)	128 (≈ 396 µM)	≥ 256	≥ 256	8 (≈ 24.8 µM)	≥ 256		≥ 256	8 (≈ 24.8 µM)		16 (≈ 49.5 µM)	64 (≈ 198 µM)	0.5 (≈ 1.55 µM)	64 (≈ 198 µM)	128 (≈ 396 µM)	≥ 256			
CC1(C)COP(=O)([C@@](O)(CCl)c2ccccc2)OC1									inactive			6							inactive	inactive	zone of inhibition at 10 µg/disc (Bacillus cereus [2]): 7 mm; Activity (Escherichia coli [9]): inactive; Activity [16]: inactive
CO/N=C(\C(=O)N[C@@H]1C(=O)N2C(C(=O)O)=C(CSc3nc(=O)c(O)nn3C)CS[C@H]12)c1csc(N)n1 [CEFTRIAXONE]	4 (≈ 7.21 µM)	≤ 0.5	64 (≈ 115 µM)	4 (≈ 7.21 µM)	128 (≈ 231 µM)	0.5 (≈ 0.902 µM)	4 (≈ 7.21 µM)	4 (≈ 7.21 µM)		128 (≈ 231 µM)	32 (≈ 57.7 µM)		4 (≈ 7.21 µM)	64 (≈ 115 µM)	32 (≈ 57.7 µM)	4 (≈ 7.21 µM)	64 (≈ 115 µM)	128 (≈ 231 µM)			
C[C@](O)(CCl)P(=O)(Oc1ccccc1)Oc1ccccc1	256 (≈ 784 µM)	128 (≈ 392 µM)	128 (≈ 392 µM)	64 (≈ 196 µM)	≥ 256	≥ 256	128 (≈ 392 µM)	≥ 256		64 (≈ 196 µM)	64 (≈ 196 µM)	7	128 (≈ 392 µM)	128 (≈ 392 µM)	64 (≈ 196 µM)	≥ 256	256 (≈ 784 µM)	256 (≈ 784 µM)			zone of inhibition at 10 µg/disc (Bacillus cereus [2]): 12 mm; zone of inhibition at 10 µg/disc (Escherichia coli [8]): 8 mm; zone of inhibition at 10 µg/disc (Escherichia coli [9]): 7 mm; zone of inhibition at 10 µg/disc (Staphylococcus aureus [12]): 9 mm; zone of inhibition at 10 µg/disc [13]: 8 mm; Activity [16]: inactive
O=P(Oc1ccccc1)(Oc1ccccc1)[C@](O)(CCl)c1ccc(Cl)cc1	64 (≈ 151 µM)	64 (≈ 151 µM)	32 (≈ 75.6 µM)	64 (≈ 151 µM)	64 (≈ 151 µM)	64 (≈ 151 µM)	32 (≈ 75.6 µM)	128 (≈ 302 µM)		128 (≈ 302 µM)	32 (≈ 75.6 µM)	10	32 (≈ 75.6 µM)	32 (≈ 75.6 µM)	32 (≈ 75.6 µM)	64 (≈ 151 µM)	64 (≈ 151 µM)	128 (≈ 302 µM)			zone of inhibition at 10 µg/disc (Bacillus cereus [2]): 9 mm; zone of inhibition at 10 µg/disc (Escherichia coli [8]): 9 mm; zone of inhibition at 10 µg/disc (Escherichia coli [9]): 10 mm; zone of inhibition at 10 µg/disc (Staphylococcus aureus [12]): 9 mm; zone of inhibition at 10 µg/disc [13]: 7 mm; zone of inhibition at 10 µg/disc [16]: 11 mm
O=P(Oc1ccccc1)(Oc1ccccc1)[C@@]1(O)c2ccccc2C[C@@H]1Cl (mixture of isomers)	256	128	128	128	256	256	256	256		128	128	9	256	256	128	256	256	256	inactive	inactive	Activity (Bacillus cereus [2]): inactive; zone of inhibition at 10 µg/disc (Escherichia coli [9]): 8 mm; zone of inhibition at 10 µg/disc (Staphylococcus aureus [12]): 5 mm; Activity [16]: inactive
Nc1ncnc2c1ncn2CCOCP(=O)(O)O [ADEFOVIR]																					IC50 (Human alphaherpesvirus 2): 77 µM
CC1(C)COP(=O)([C@@](C)(O)CCl)OC1									inactive										inactive	inactive	Activity (Bacillus cereus [2]): inactive; Activity (Escherichia coli [9]): inactive; Activity [16]: inactive; Activity (Pseudomonas aeruginosa [17]): inactive
CC1(C)COP(=O)([C@@]2(O)CCC[C@@H]2Cl)OC1									inactive			6							inactive	inactive	Activity (Bacillus cereus [2]): inactive; Activity (Escherichia coli [9]): inactive; zone of inhibition at 10 µg/disc [16]: 6 mm
C[C@H](Cl)[C@](O)(c1ccccc1)P1(=O)OCC(C)(C)CO1									inactive										inactive	inactive	Activity (Bacillus cereus [2]): inactive; Activity (Escherichia coli [9]): inactive; zone of inhibition at 10 µg/disc [16]: 7 mm; Activity (Pseudomonas aeruginosa [17]): inactive
